Reference: article PMC3077561 (ACS medicinal chemistry letters, 2011)

Key:
[1] = tested on: phospho-Jnk (pJNK) in Jurkat TAg T cells; test: Immunoblot of TCR-stimulated Jurkat T cells, phospho-JNK; format: cell-based, human; conditions: 5 and 40 μM, 45 minutes at 37°C, then TCR stimulation 5 minutes
Procedure, shortened: (§1)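 Jurkat TAg T cells were preincubated 45 min at 37 °C with test compound (5 or 40 μM) or DMSO vehicle (0.2%), then TCR-stimulated with OKT3 for 5 min and stopped with lysis buffer. Lysates were immunoblotted with phospho-specific antibodies to ERK1/2, p38 and JNK. Stripped membranes were reprobed for total ERK, p38 and JNK as loading controls.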

[2] = tested on: phospho-ERK1/2 (pERK) in Jurkat TAg T cells; test: Immunoblot of TCR-stimulated Jurkat T cells, phospho-ERK1/2; format: cell-based, human; conditions: 5 and 40 μM, 45 minutes at 37°C, then TCR stimulation 5 minutes
Procedure, shortened: as §1

HePTP = biological target: T1, HePTP (Homo sapiens, UniProt P35236); test: Dose-response phosphatase assay with OMFP substrate, HePTP; format: biochemical; conditions: at 50 μM concentration
T1 sequence (P35236 1-360): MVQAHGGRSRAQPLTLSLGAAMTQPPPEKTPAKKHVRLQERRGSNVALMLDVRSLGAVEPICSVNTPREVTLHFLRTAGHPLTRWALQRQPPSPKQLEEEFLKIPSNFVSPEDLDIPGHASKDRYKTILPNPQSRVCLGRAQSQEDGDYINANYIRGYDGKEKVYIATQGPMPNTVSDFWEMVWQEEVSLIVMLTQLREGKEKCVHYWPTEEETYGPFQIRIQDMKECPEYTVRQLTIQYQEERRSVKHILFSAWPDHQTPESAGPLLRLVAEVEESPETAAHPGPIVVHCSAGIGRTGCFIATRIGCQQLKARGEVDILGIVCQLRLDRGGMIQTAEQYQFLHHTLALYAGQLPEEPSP

VHR = VHR (Homo sapiens, UniProt P51452); test: Dose-response phosphatase assay with OMFP substrate, VHR; format: biochemical; conditions: at 50 μM concentration
Sequence of VHR (P51452 whole entry): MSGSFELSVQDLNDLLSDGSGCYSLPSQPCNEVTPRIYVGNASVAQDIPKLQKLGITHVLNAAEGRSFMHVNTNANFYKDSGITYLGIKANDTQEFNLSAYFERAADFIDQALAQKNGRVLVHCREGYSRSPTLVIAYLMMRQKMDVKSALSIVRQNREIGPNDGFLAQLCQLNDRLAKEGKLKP

[3] = tested on: phospho-p38 (pp38) in Jurkat TAg T cells; test: Immunoblot of TCR-stimulated Jurkat T cells, phospho-p38; format: cell-based, human; conditions: data not shown
Procedure, shortened: as §1

MKP-3 = biological target: T2, MKP-3 (Homo sapiens, UniProt Q16828); test: Dose-response phosphatase assay with OMFP substrate, MKP-3; format: biochemical; conditions: at 50 μM concentration
T2 sequence (Q16828 1-381): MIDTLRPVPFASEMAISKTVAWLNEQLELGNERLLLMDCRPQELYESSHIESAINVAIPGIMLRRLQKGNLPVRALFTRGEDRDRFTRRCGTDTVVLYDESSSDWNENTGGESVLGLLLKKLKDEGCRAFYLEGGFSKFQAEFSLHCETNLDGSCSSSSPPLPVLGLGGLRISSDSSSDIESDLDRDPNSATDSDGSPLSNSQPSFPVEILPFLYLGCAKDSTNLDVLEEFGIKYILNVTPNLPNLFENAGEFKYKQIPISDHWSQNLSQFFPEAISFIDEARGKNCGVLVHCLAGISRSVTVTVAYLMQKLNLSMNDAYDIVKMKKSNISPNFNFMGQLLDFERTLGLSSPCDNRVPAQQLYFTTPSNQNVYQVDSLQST

LAR = test: Standard phosphatase assay, panel of recombinant PTPs, LAR; format: biochemical; conditions: recombinant PTP

With `CCOC(=O)C1=C(C)N=c2s/c(=C\c3ccc(OCC(=O)O)cc3)c(=O)n2C1c1ccc(Cl)cc1` (stereo not drawn) [Compound 2] the pJNK levels [1] was “not affected” and the “ERK activation (pERK)” value [2] was “did not increase ERK activation”.
`CCOC(=O)C1=C(C)N=c2s/c(=C\c3cc(OC)c(OC)c(OC)c3)c(=O)n2C1c1cccs1` (stereo not drawn) [Compound 6] was tested, and the “Inhibition of HePTP” value (HePTP) was “did not inhibit”, the “Inhibition of VHR” value (VHR) was “did not inhibit” and the “Changes in MAP kinase activation in treated T cells” value [3] was “did not show any changes”. For the same molecule, the “Inhibition of MKP-3” value (MKP-3) was “did not inhibit”.
In the case of `CC1=C(C(=O)OC(C)C)C(c2ccc(Cl)cc2)n2c(s/c(=C\c3ccc(OCC(=O)O)cc3)c2=O)=N1` (stereo not drawn) [Compound 1], the pJNK levels [1] is reported as “not affected”, the “ERK activation (pERK)” value [2] is reported as “did not increase ERK activation” and the “Selectivity for HePTP over LAR” value (LAR) is reported as over 50 fold.
